What was measured:
Dihydrofolate reductase = molecular target: T1, Dihydrofolate reductase (Mus musculus, UniProt P00375); test: Inhibitory activity towards dihydrofolate reductase in L1210 murine leukemia cell lines; format: cell-based
T1 sequence (P00375 whole entry): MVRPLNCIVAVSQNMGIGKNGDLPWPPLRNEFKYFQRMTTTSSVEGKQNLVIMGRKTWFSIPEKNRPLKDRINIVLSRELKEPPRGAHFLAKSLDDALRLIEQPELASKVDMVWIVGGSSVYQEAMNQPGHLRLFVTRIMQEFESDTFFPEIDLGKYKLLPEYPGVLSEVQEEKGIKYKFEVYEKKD

L1210 [1] = test: Growth inhibition of L1210 cell lines; format: functional, cell-based; conditions: Mus musculus
How it was run: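 L1210 murine leukemia cells were incubated with drug in culture for 48 h. Percent cell growth relative to untreated controls was plotted against concentration to obtain the IC50.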

Mus musculus [2] = test: Inoculation of 10 e5 L1210 cells, ip, on day 0, & treatment was started on day 1 with the administration of the compound, ip, in groups of five B6D2F1J male mice at dose 10 mg/kg; format: functional
H35 [3] = test: (§1) Cytotoxic activity with respect to methotrexate; format: functional, Rattus norvegicus
H35R0.3 [4] = test: as §1; format: functional, Rattus norvegicus
Mus musculus [5] = test: Inoculation of 10 e5 L1210 cells, ip, on day 0, & treatment was started on day 1 with the administration of the compound, ip, in groups of five B6D2F1J male mice at dose 40 mg/kg; format: functional
H35R0.3 [6] = test: Growth inhibition of H35R0.3 cell lines; format: functional, cell-based; conditions: Rattus norvegicus
How it was run: (§2)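 H35 rat hepatoma cells and the transport-defective H35R0.3 subline, which has normal DHFR content, were incubated with drug for 72 h, and the IC50 was determined.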

L1210 [7] = test: as §1; format: functional, Mus musculus
H35 [8] = test: Growth inhibition of H35 cell lines; format: functional, cell-based; conditions: Rattus norvegicus; how it was run: as §2
Mus musculus [9] = test: Inoculation of 10 e5 L1210 cells, ip, on day 0, & treatment was started on day 1 with the administration of the compound, ip, in groups of five B6D2F1J male mice at dose 20 mg/kg; format: functional
Mus musculus [10] = test: Inoculation of 10 e5 L1210 cells, ip, on day 0, & treatment was started on day 1 with the administration of the compound, ip, in groups of five B6D2F1J male mice at dose 1.0 mg/kg; T=19; C=9; format: functional
Mus musculus [11] = test: Inoculation of 10 e5 L1210 cells, ip, on day 0, & treatment was started on day 1 with the administration of the compound, ip, in groups of five B6D2F1J male mice at dose 1.0 mg/kg
Mus musculus [12] = test: Inoculation of 10 e5 L1210 cells, ip, on day 0, & treatment was started on day 1 with the administration of the compound, ip, in groups of five B6D2F1J male mice at dose 1.0 mg/kg; 17-22; format: functional
How it was run: (§3)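 Vehicle sterile 0.9% NaCl, ip. Dosing on days 1-10: twice daily on days 1-4 and 7-10, once daily on days 5 and 6 with a double dose given on those days. Endpoint is increase in life span (ILS) versus untreated controls. Doses are also stated as MTX-equivalent doses rounded to the nearest mg/kg.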

Mus musculus [13] = test: Inoculation of 10 e5 L1210 cells, ip, on day 0, & treatment was started on day1 with the administration of the compound, ip, in groups of five B6D2F1J male mice at dose 0.5 mg/kg
Mus musculus [14] = test: Inoculation of 10 e5 L1210 cells, ip, on day 0, & treatment was started on day 1 with the administration of the compound, ip, in groups of five B6D2F1J male mice at dose 0.5 mg/kg; T =18; C=9; format: functional
Mus musculus [15] = test: Inoculation of 10 e5 L1210 cells, ip, on day 0, & treatment was started on day 1 with the administration of the compound, ip, in groups of five B6D2F1J male mice at dose 0.5 mg/kg; 14-20; format: functional; how it was run: as §3
Mus musculus [16] = test: Inoculation of 10 e5 L1210 cells, ip, on day 0, & treatment was started on day 1 with the administration of the compound, ip, in groups of five B6D2F1J male mice at dose 0.5 mg/kg; format: functional
Mus musculus [17] = test: Inoculation of 10 e5 L1210 cells, ip, on day 0, & treatment was started on day1 with the administration of the compound, ip, in groups of five B6D2F1J male mice at dose 1 mg/kg; format: functional
How it was run: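 Male B6D2F1J mice, five per group, received 10^5 L1210 cells ip on day 0. From day 1, drug in sterile 0.9% NaCl was injected ip twice daily on days 1–4 and 7–10, with one double dose on each of days 5 and 6. […]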

IC50 (Dihydrofolate reductase) [µM] | SMILES | IC50 (L1210 [1]) [µM] | 7-day weight change (Mus musculus [2]) [%] | Relative activity (H35 [3]) | Relative activity (H35R0.3 [4]) | 7-day weight change (Mus musculus [5]) [%] | IC50 (H35R0.3 [6]) [µM] | Relative activity (L1210 [7]) | IC50 (H35 [8]) [µM] | 7-day weight change (Mus musculus [9]) [%] | median survival (days) (Mus musculus [10]) | ILS at 1 mg/kg (Mus musculus [11]) [%] | Survival range (Mus musculus [12]) | ILS at 0.5 mg/kg (Mus musculus [13]) [%] | median survival (days) (Mus musculus [14]) | Survival range (Mus musculus [15]) | 7-day weight change (Mus musculus [16]) [%] | 7-day weight change (Mus musculus [17]) [%]
0.087 | CN(Cc1cnc2nc(N)nc(N)c2n1)c1ccc(C(=O)NC(CCC(=O)NCCCCC(N)C(=O)O)C(=O)O)cc1 (stereo unspecified) | 0.76 | 11 | 0.025 | 0.3 | 2 | 6 | 0.032 | 0.4 | 5 | – | – | – | – | – | – | – | –
– | CN(Cc1cnc2nc(N)nc(N)c2n1)c1ccc(C(=O)N[C@@H](CCC(=O)O)C(=O)O)cc1 [METHOTREXATE] | 0.024 | – | – | – | – | 1.8 | – | 0.01 | – | 19 | 111 | 22 | 100 | 18 | 20 | 0 | -9
